HIV Rev-RRE inh: HIV Rev-RRE protein-RNA interaction inhibition; AID 704; inhibition, % at 8 µM; 97,000 compounds, 0.79% hits; P05866; Rev peptide-RRE RNA binding, FRET;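 active = inhibition above the screen-wide mean plus 3 SD, cut at about 35% in these data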;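 also: 0% = median DMSO wells and 100% = median Neomycin B control wells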
Target sequence (P05866 whole entry, looked up): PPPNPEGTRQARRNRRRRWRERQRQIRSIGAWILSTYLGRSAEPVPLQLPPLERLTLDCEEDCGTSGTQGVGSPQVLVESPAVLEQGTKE
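Test system – labelled RRE RNA duplex and labelled Rev peptide · Reagent – labelled Rev peptide · Doses – one concentration, 8 µM nominal · Incubation – 5 + 15 min at 25 °C · Signal – FRET fluorescence readout · Read-out basis – % inhibition of FRET ratio versus controls · Control set – DMSO wells as 0% and neomycin B wells as 100% inhibition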
NFkB transloc inh: blocks IL-1B driven NFkB nuclear translocation in HUVEC cells; HUVEC IL-1B NFkB p65 nuclear translocation imaging; inhibition, % at 2 µM; 94,000 compounds, 0.43% hits; AID 796;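 active = inhibition above about 30% together with a positive call from visual inspection of the well image, limit read from the data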;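 also: nuclear over cytoplasmic p65 intensity ratio measured by imaging; 0% = IL-1B stimulated DMSO wells and 100% = unstimulated DMSO wells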
HUVEC tox IL1B: toxic to HUVEC cells under IL-1B stimulation; HUVEC cell count loss, Hoechst imaging, IL-1B stimulated; cell count reduction, % at 2 µM; 94,000 compounds, 0.41% hits;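 active = cell count reduction more than 3 SD above the screen-wide mean, cut at about 70% in these data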;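 also: normalized per plate to untreated control cells as the no-loss baseline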
Measles CPE: protection of cells from measles virus | Measles virus-infected cells, CPE protection, absorbance | protection (pct of control), % at 4 µM | 140,000 compounds, 1.5% hits; in the data active = protection mostly above about 24%, no sharp cut-off; inactive = mostly below about 26%
NFkB transloc pot: enhances IL-1B driven NFkB nuclear translocation; activation, % at 2 µM; AID 819; HUVEC IL-1B NFkB p65 nuclear translocation imaging; 94,000 compounds, 0.3% hits;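 active = activation above 40%, about the mean plus 3 SD, also judged a hit on visual image review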;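 also: percent activation is computed from the nuclear over cytoplasmic p65 intensity ratio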
FAK inh: blocks human focal adhesion kinase activity | inhibition, %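 (tested at 7 µM)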 | biochemical FAK kinase activity assay | 97,000 compounds, 0.84% hits | Q05397 | AID 727; in the data active = inhibition above about 19%;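 also: 0% = DMSO and 100% = reference compound high control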
* marks the source's active call; other numbers are inactive results; · = no result given; [ ] = remark or other dose. An excerpt weighted towards active compounds, which were near 3.3% of everything screened.

SMILES	HIV Rev-RRE inh	NFkB transloc inh	HUVEC tox IL1B	Measles CPE	NFkB transloc pot	FAK inh
CCOC(=O)c1sc2cc([N+](=O)[O-])cc(SCC(C)C)c2c1N	61.7*	-22.2	5.8	15.4	22.2	-2.3
CC(=O)Nc1ccc(S(=O)(=O)N(C)c2ccc(O)cc2)cc1	1.7	0.7	12.9	43.6*	-0.7	-0.5
N#C/C(=C\c1c(N2CCOCC2)nc2ccccn2c1=O)S(=O)(=O)c1ccccc1	14.0	7.3	27.5	26.8*	-7.3	-1.6
CS(=O)(=O)Nc1ccc2c(c1)C(=O)OC2	10.6	-57.5	-10.6	52.9*	57.5*	0.6
Cc1occc1C(=O)NC1CCCCCCC1	·	·	·	27.6*	·	·
CN1CCc2c(sc3c2C(=O)NC(c2cn(Cc4ccccc4)c4ccccc24)N3)C1 (stereo not given)	79.1*	-13.9	11.3	3.0	13.9	10.3
Cc1ccc(-n2nc3c(Cl)nnc(C)c3c2C)cc1	·	·	·	18.8	·	·
O=C(Nc1nc(-c2cc(Cl)sc2Cl)cs1)c1ccccc1	9.2	-36.0	2.6	21.9	36.0	0.4
CCOC(=O)c1c(NC(=O)c2cc(-c3ccc(O)cc3)on2)sc(C(C)=O)c1C	·	·	·	8.7	·	·
CCn1c(SCC(=O)Nc2cccc(NC(=O)c3cccs3)c2)nnc1-c1ccncc1	2.7	-41.5	-39.8	18.6	41.5*	-1.4
O=C(Nc1cc(S(=O)(=O)Nc2ccc(Cl)cc2)ccc1N1CCCCC1)c1ccc(F)cc1Cl	·	·	·	3.8	·	·
CC1(C)CC(=O)C2=C(C1)Nc1ccccc1NC2c1ccc2c(c1)OCO2 (stereo not given)	1.7	11.7	-17.5	41.4*	-11.7	6.1
Cc1cc(C(=O)NCCCN2CCCC2=O)no1	9.0	9.8	5.1	6.5	-9.8	-3.6
CS(=O)(=O)Nc1ccc(C2=NN(S(C)(=O)=O)C(c3ccc4c(c3)OCO4)C2)cc1 (stereo not given)	·	·	·	4.1	·	·
O/N=C/c1cc(Br)ccc1OCc1ccc(F)cc1	15.1	2.1	-26.6	·	-2.1	17.7
Cc1c(C(=O)OCC(C)C)[nH]c2c1C(=O)CC(c1ccco1)C2 (stereo not given)	3.7	12.4	2.8	11.4	-12.3	14.8
COc1ccc([N+](=O)[O-])cc1NC(=O)c1ccc(CN(c2ccccc2)S(C)(=O)=O)cc1	·	·	·	4.3	·	·
CC(C)n1cc(/C=C2/SC(=O)N(CC(=O)N3CCCC3)C2=O)c2ccccc21	-4.9	4.2	-14.3	1.8	-4.2	1.1
CCC(C(=O)NNC(=O)c1cnccn1)c1ccccc1 (stereo not given)	·	·	·	9.4	·	·
CCOc1ccccc1C1C2C(=O)N(c3ccccc3)C(=O)C2ON1c1ccccc1 (stereo not given)	11.9	-4.3	24.3	47.2*	4.3	10.4
O=S(=O)(NC1c2cccc3cccc(c23)C1Sc1ncccn1)c1ccccc1 (stereo not given)	·	·	·	35.7	·	·
O=C(NCC1OCCc2ccccc21)c1ccco1 (stereo not given)	10.3	-53.3	-2.5	8.0	53.3*	12.1
Cc1cc(C(=O)OCC(=O)Nc2ccc(F)cc2F)c(C)o1	7.8	2.7	-6.1	37.1*	-2.7	-6.8
Cc1cc(NC(=O)CCN2C(=O)C3C4C=CC(C4)C3C2=O)c2ccccc2n1 (stereo not given)	7.4	8.6	-13.4	45.4*	-8.6	0.0
COc1ccc(/C=C/C(=O)c2c(O)cc(C)oc2=O)c(OC)c1	89.5*[fluorescence artefact?]	4.1	0.4	18.2	-4.1	4.1
SMILES	HIV Rev-RRE inh	NFkB transloc inh	HUVEC tox IL1B	Measles CPE	NFkB transloc pot	FAK inh
COc1cc(NC(=O)C2CCCCC2)c(OC)cc1NC(=O)CN1CCCCC1	4.6	8.0	2.4	47.4*	-8.0	-1.0
Cc1ccc(Nc2cc(C)nc(N3CCOCC3)n2)c(C)c1	·	·	·	23.1	·	·
COC(=O)c1ccc(N2C(=O)CC(N3CCOCC3)C2=O)cc1 (stereo not given)	4.2	19.9	-31.4	40.2*	-19.9	6.6
CNC(=O)NC1CCCc2ccccc21 (stereo not given)	2.4	-17.3	-1.5	23.4*	17.3	-1.3
CC(NC(=O)CSC(=S)N(C)C)C12CC3CC(CC(C3)C1)C2 (stereo not given)	·	·	·	9.4	·	·
COc1ccc([N+](=O)[O-])cc1COc1ccc2c(-c3ccccc3)cc(=O)oc2c1	9.3	-3.7	70.0*	-0.7	3.7	-2.5
O=[N+]([O-])c1ccc2nc(/C=C/c3ccc(Cl)cc3)[nH]c2c1	7.7	3.3	2.6	·	-3.3	5.3
O=C1S/C(=C/c2ccc(N3CCOCC3)o2)C(=O)N1Cc1ccc(F)cc1	115.0*[fluorescence artefact?]	-9.7	9.6	6.0	9.7	-1.1
C=CCc1cc(Cl)ccc1OCCN(C)C	-0.6	-2.8	84.8*	18.6	2.8	-1.1
O=C(N/N=C/C(Br)=C/c1ccccc1)c1n[nH]c2c1CCC2	5.7	40.2*	15.7	2.1	-41.2	3.4
CCc1ccc(-n2c(SCc3c(C)noc3C)nnc2-c2ccncc2)cc1	2.1	-66.5	17.0	8.7	66.5*	0.1
O=C(NC(=S)NCC1CCCO1)C(c1ccccc1)c1ccccc1 (stereo not given)	·	·	·	9.9	·	·
Cc1cc(C(=O)Cn2ncc(Cl)c(Cl)c2=O)c(C)n1CC(F)(F)F	·	·	·	6.2	·	·
CCOC(=O)C1(C(F)(F)F)N=C(c2cccnc2)OC(N2CCCCC2)=N1 (stereo not given)	·	·	·	8.0	·	·
CCc1nnc(NC(=O)CCC(=O)N2CCN(C3CCCCC3)CC2)s1	-1.7	-4.9	7.6	1.5	4.9	0.2
CSCCC(NS(=O)(=O)c1ccc(Cl)cc1)C(=O)OCC(=O)c1ccc(F)cc1 (stereo not given)	·	·	·	16.4	·	·
COc1ccc(NC(=S)NNC(=O)c2cccs2)cc1	·	·	·	16.9*	·	·
O=C1c2cccc3cccc(c23)C(=O)N1CCN1CCN(CC(O)COc2ccc3ccccc3c2)CC1 (stereo not given)	·	·	·	56.6*	·	·
Cc1nc(-c2cccnc2)sc1C(=O)Nc1ccc(F)cc1F	-6.8	-15.1	-17.5	24.8	15.1	-5.7
CC1(C)NC(=O)N(CC(O)COc2ccc(N3C(=O)c4ccccc4C3=O)cc2)C1=O (stereo not given)	4.9	-6.7	-45.8	46.8*	6.7	0.9
COC(=O)c1cc([N+](=O)[O-])c(-n2ccnc2)c([N+](=O)[O-])c1	·	·	·	10.2	·	·
O=C(Nc1nccs1)c1cccc(N2C(=O)c3cccc4c([N+](=O)[O-])ccc(c34)C2=O)c1	50.8*	-10.2	1.7	4.2	10.2	-0.6
COc1ccc(NC(=O)CSc2nnnn2-c2ccc(OC)cc2)cc1	1.1	-11.0	-2.7	4.8	11.0	1.2
O=C1C2CCCN2C(=O)N1CCCCN1CCN(CCO)CC1 (stereo not given)	·	·	·	9.6	·	·
O=C(Cn1nnc2c(cnn2-c2ccc(F)cc2)c1=O)c1ccccc1F	1.6	-1.2	91.6*	6.0	1.2	1.0
O=C(NCCc1c[nH]c2ccccc12)c1cccnc1	12.8	-6.0	30.6	74.2*	6.0	-1.3
O=C(c1cn(-c2ccccc2)nc1-c1ccncc1)N1CCCCC1	2.5	23.6	92.2*	25.4	-23.6	-2.0
CCOC(=O)C1=C(C)N=c2s/c(=C/c3ccccc3)c(=O)n2C1c1ccc(OC)c(OC)c1 (stereo not given)	5.9	-0.9	1.0	16.6	0.9	2.7
COc1cc(NC(=O)CN2C(=O)c3ccccc3S2(=O)=O)c(OC)cc1Cl	6.5	-4.3	-87.9	6.7	4.3	-2.8
